We go through five compounds from ChEMBL document CHEMBL1143237, “Sulfonamide-1,2,4-triazole derivatives as antifungal and antibacterial agents: synthesis, biological evaluation, lipophilicity, and conformational studies” (Bioorg Med Chem, 2008).

Data set [1] concerns Aspergillus niger. Put plainly: Antifungal activity against Aspergillus niger ATCC 6275 after 72 hrs by microdilution test. Format: functional. To be noted: ATCC 6275, 72 h. In a few lines: (§1)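 Modified microdilution in malt broth. Spores were washed from malt agar with sterile 0.85% saline containing 0.1% Tween 80 and adjusted to about 1.0 × 10⁵ per well. Compounds were dissolved in DMSO and tested at […] µg/ml. Incubation 72 h at 28 °C. MIC is the lowest concentration with no visible growth under a binocular microscope. MFC by 2 µl subculture and a further 72 h at 28 °C.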

The subject of data set [2] is Escherichia coli. Put plainly: Antibacterial activity against Escherichia coli ATCC 35210 after 24 hrs by microdilution test. As to conditions: ATCC 35210, 24 h. The data set is classed as functional. In a few lines: (§2)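 Broth microdilution in LB medium in 96-well plates. Inoculum 1.0 × 10⁴ CFU per well, from a suspension set to 1.0 × 10⁵ CFU/ml in sterile saline. Compounds at […] µg/ml. Incubation 24 h at 28 °C. MIC is the lowest concentration with no visible growth under a binocular microscope. MBC by subculturing 2 µl into fresh broth for a further 72 h. OD540 read against blank. DMSO negative control.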

Data set [3] in a line: Partition coefficient, log P of the compound. The data set is classed as physicochemical. As to conditions: octanol/water. The method, boiled down:
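Calculated, not measured: AlogP, IAlogP, ClogP, Cosmo logP, mlogP, Kowwin and XlogP were computed and averaged.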

For data set [4], the system named is Micrococcus luteus. Put plainly: Antibacterial activity against Micrococcus flavus ATCC 10240 after 24 hrs by microdilution test. The data set is classed as functional. As to conditions: ATCC 10240, 24 h. In a few lines:
as §2

For data set [5], the system named is Talaromyces funiculosus. Kind of data set: Antifungal activity against Penicillium funiculosum ATCC 36839 after 72 hrs by microdilution test. Format: functional. As to conditions: ATCC 36839, 72 h. In a few lines: as §1
For data set [6], the system named is Aspergillus flavus. Put plainly: Antifungal activity against Aspergillus flavus ATCC 9643 after 72 hrs by microdilution test. Format: functional. As to conditions: ATCC 9643, 72 h. In a few lines: as §1
The test system of data set [7] is Staphylococcus epidermidis. Put plainly: Antibacterial activity against Staphylococcus epidermidis ATCC 12228 after 24 hrs by microdilution test. The data set is classed as functional. To be noted: ATCC 12228, 24 h. In a few lines: as §2
Data set [8] relates to Salmonella enteritidis. Kind of data set: Antibacterial activity against Salmonella enteritidis ATCC 13076 after 24 hrs by microdilution test. To be noted: Salmonella enterica, ATCC 13076, 24 h. Format: functional, Salmonella enterica subsp. enterica serovar Enteritidis. The method, boiled down:
as §2

Data set [9] relates to Salmonella typhimurium. Kind of data set: Antibacterial activity against Salmonella Typhimurium ATCC 13311 after 24 hrs by microdilution test. The data set is classed as functional, Salmonella enterica subsp. enterica serovar Typhimurium. As to conditions: Salmonella enterica, ATCC 13311, 24 h. The method, boiled down: as §2
For data set [10], the system named is Aspergillus versicolor. Put plainly: Antifungal activity against Aspergillus versicolor ATCC 11730 after 72 hrs by microdilution test. Format: functional. As to conditions: ATCC 11730, 72 h. In a few lines: as §1
Data set [11] deals with Aspergillus ochraceus. Put plainly: Antifungal activity against Aspergillus ochraceus ATCC 12066 after 72 hrs by microdilution test. To be noted: ATCC 12066, 72 h. The data set is classed as functional. In a few lines: as §1
Data set [12] deals with Bacillus cereus. Put plainly: Antibacterial activity against Bacillus cereus ATCC 10907 after 24 hrs by microdilution test. To be noted: ATCC 10907, 24 h.
Data set [13] relates to Trichoderma viride. Put plainly: Antifungal activity against Trichoderma viride IAM 5061 after 72 hrs by microdilution test. The data set is classed as functional. The method, boiled down: as §1
Data set [14] deals with Enterobacter cloacae. Kind of data set: Antibacterial activity against Enterobacter cloacae after 24 hrs by microdilution test. Format: functional. In a few lines: as §2

In brackets after ≈: the same amount, converted by molar mass.

As to `COc1cc(Cc2n[nH]c(=S)n2-c2ccccc2)c(S(=O)(=O)N2CCOCC2)cc1OC`, the minimum fungicidal concentration (MFC) in data set [1], in [5], in data set [6], in data set [10], in [11] and in data set [13] was 150 µg/mL (≈ 315 µM) each time. Also, the MIC in data set [1] worked out at 150 µg/mL (≈ 315 µM); in data set [2], 100 µg/mL (≈ 210 µM); in [4] it was 150 µg/mL (≈ 315 µM); in data set [5], 100 µg/mL (≈ 210 µM); in data set [6], 100 µg/mL (≈ 210 µM); in [7], 150 µg/mL (≈ 315 µM). Further, the minimum inhibitory concentration (MIC) was found to be 150 µg/mL (≈ 315 µM) in data set [8]; 150 µg/mL (≈ 315 µM) in data set [9]; 100 µg/mL (≈ 210 µM) in [10]; 100 µg/mL (≈ 210 µM) in data set [11]; 150 µg/mL (≈ 315 µM) in data set [12]; 100 µg/mL (≈ 210 µM) in data set [13]. Besides, the MIC in [14] stood at 100 µg/mL (≈ 210 µM). In addition, the MBC in data set [2], in [4], in [7], in [8], in [9] and in [12] was 150 µg/mL (≈ 315 µM) each time. The same compound registered an MBC in [14] of 100 µg/mL (≈ 210 µM). This compound had a log partition coefficient (logP) in [3] of 1.57.

As for `COc1cc(Cc2n[nH]c(=S)n2-c2ccc(Cl)cc2)c(S(=O)(=O)N2CCCC2)cc1OC`, the minimum fungicidal concentration (MFC) in data set [1], in [5], in data set [6], in data set [10], in data set [11] and in data set [13] was 150 µg/mL (≈ 303 µM) each time. Moreover, the MIC was 150 µg/mL (≈ 303 µM) in [1]; 150 µg/mL (≈ 303 µM) in [2]; 150 µg/mL (≈ 303 µM) in [4]; 100 µg/mL (≈ 202 µM) in data set [5]; 100 µg/mL (≈ 202 µM) in [6]; 150 µg/mL (≈ 303 µM) in [7]. Moreover, the minimum inhibitory concentration (MIC) in data set [8] worked out at 150 µg/mL (≈ 303 µM); in data set [9], 150 µg/mL (≈ 303 µM); in data set [10] it was 100 µg/mL (≈ 202 µM); in [11], 100 µg/mL (≈ 202 µM); in data set [12] it was 150 µg/mL (≈ 303 µM); in data set [13], 150 µg/mL (≈ 303 µM). In [14], the minimal inhibitory concentration (MIC) is 100 µg/mL (≈ 202 µM). The MBC in [2], in data set [4], in data set [7], in [8], in data set [9] and in [12] was 150 µg/mL (≈ 303 µM) each time. Moreover, the MBC in data set [14] stood at 100 µg/mL (≈ 202 µM). In [3], this compound registered a lipophilicity (logP) of 2.11.

Take `c1ccc(-c2ccc(C(c3ccccc3)n3ccnc3)cc2)cc1` (centres undefined) [BIFONAZOLE]: the MFC in data set [1] is 250 µg/mL (≈ 805 µM); in data set [5] it was 250 µg/mL (≈ 805 µM); in [6], 200 µg/mL (≈ 644 µM); in [10], 200 µg/mL (≈ 644 µM); in [11], 200 µg/mL (≈ 644 µM); in data set [13], 250 µg/mL (≈ 805 µM). In addition, the MIC in data set [1] was 200 µg/mL (≈ 644 µM); in data set [5], 200 µg/mL (≈ 644 µM); in data set [6] it was 150 µg/mL (≈ 483 µM); in data set [10], 150 µg/mL (≈ 483 µM); in data set [11], 150 µg/mL (≈ 483 µM); in [13], 200 µg/mL (≈ 644 µM).

With `O=C(N[C@H](CO)[C@H](O)c1ccc([N+](=O)[O-])cc1)C(Cl)Cl` [CHLORAMPHENICOL], the MBC in data set [2] came out at 250 µg/mL (≈ 774 µM); in data set [4] it was 200 µg/mL (≈ 619 µM); in data set [7], 100 µg/mL (≈ 309 µM); in data set [8] it was 200 µg/mL (≈ 619 µM); in data set [9], 200 µg/mL (≈ 619 µM); in data set [12] it was 200 µg/mL (≈ 619 µM). The MBC in data set [14] is 200 µg/mL (≈ 619 µM). Also, the minimal inhibitory concentration (MIC) in data set [2] was determined as 250 µg/mL (≈ 774 µM); in data set [4], 150 µg/mL (≈ 464 µM); in data set [7], 100 µg/mL (≈ 309 µM); in [8], 150 µg/mL (≈ 464 µM); in [9], 150 µg/mL (≈ 464 µM); in data set [12] it was 150 µg/mL (≈ 464 µM). This compound also yielded an MIC in data set [14] of 150 µg/mL (≈ 464 µM).

As to `CN[C@@H]1[C@H](O[C@H]2[C@H](O[C@H]3[C@H](O)[C@@H](O)[C@H](N=C(N)N)[C@@H](O)[C@@H]3N=C(N)N)O[C@@H](C)[C@]2(O)C=O)O[C@@H](CO)[C@H](O)[C@H]1O` [STREPTOMYCIN], the MBC was 150 µg/mL (≈ 258 µM) in [2]; 150 µg/mL (≈ 258 µM) in data set [4]; 100 µg/mL (≈ 172 µM) in data set [7]; 100 µg/mL (≈ 172 µM) in data set [8]; 100 µg/mL (≈ 172 µM) in data set [9]; 150 µg/mL (≈ 258 µM) in [12]. In data set [14], this compound displayed a minimal bactericidal concentration (MBC) of 100 µg/mL (≈ 172 µM). Besides, the MIC in data set [2] was determined as 100 µg/mL (≈ 172 µM); in [4], 100 µg/mL (≈ 172 µM); in [7], 150 µg/mL (≈ 258 µM); in data set [8], 50 µg/mL (≈ 86 µM); in data set [9] it was 50 µg/mL (≈ 86 µM); in data set [12], 100 µg/mL (≈ 172 µM). In data set [14], this compound registered a minimum inhibitory concentration (MIC) of 50 µg/mL (≈ 86 µM).
